From publication PMC5383082 (International Journal of Nanomedicine, 2017)

Assays:
HeLa cells [1] = experiment: Cellular uptake; assay type: cell-based
Outline: (§1)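 Cells were grown 48 h in folate-free RPMI 1640, then given conjugates at 5 μg/mL DOX for 1 h at 37°C. For blocking, 1 mM free folate was added before the conjugates. For microscopy, monolayers were rinsed 3× with PBS, fixed in 4% paraformaldehyde for 15 min and imaged by fluorescence at equal exposure. For flow cytometry, 3×10^5 trypsinized cells per tube received the same treatment and were rinsed before reading.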

HeLa cells [2] = experiment: MTT cytotoxicity assay; assay type: cell-based
Outline: (§2)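 Cells kept in folate-free medium were seeded at 5×10^3 per well and grown 24 h. They were then exposed for 2 h at 37°C to serial dilutions of 1.56–25.00 μg/mL DOX equivalent, followed by 72 h in drug-free DMEM. MTT (5 mg/mL stock) was added for 4 h, formazan was dissolved in DMSO and absorbance read at 490 nm. Five parallel experiments; mean ± SD.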

HeLa cells [3] = experiment: Apoptosis assay; assay type: cell-based; settings: 3 μg/mL DOX
Outline: (§3)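 HeLa or KB cells were seeded at 4×10^5 per well, cultured 24 h, then exposed to conjugates at 3 μg/mL DOX for 24 h at 37°C. For receptor blocking, 1 mM free folate was added before the drug. Trypsinized and floating cells were pooled and stained with annexin V-FITC/PI. 20,000 cells per sample were analysed by flow cytometry, with FSC/SSC gating to exclude debris. Q2 was scored as late and Q4 as early apoptosis. Mean ± SD, three independent experiments.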

KB cells [4] = experiment: MTT cytotoxicity assay; assay type: cell-based
Outline: as §2

[5] = Tissue distribution of DOX after intravenous injection; assay type: in vivo; settings: mice, i.v. 5 mg/kg, compared with free DOX
Outline: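 Male Kunming mice (~25 g, 6–8 weeks) received 5 mg/kg DOX equivalent intravenously. Heart, liver, spleen and kidney were collected at 30 min and 3 h. Tissue was homogenized in ethanol/HCl/water and centrifuged at 12,000 rpm for 15 min. DOX in the supernatant was measured by fluorescence spectrophotometry. n=4; mean ± SD.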

KB cells [6] = experiment: Cellular uptake; assay type: cell-based
Outline: as §1

Subcutaneous KB tumors = experiment: KB xenograft tumor mouse model; assay type: in vivo, BALB/c nude mice; settings: KB xenograft nude mice, single i.v. dose 8 mg/kg DOX
Outline: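 Female BALB/c nude mice (6–8 weeks, 16–18 g) were inoculated subcutaneously in the front armpit with 2.5×10^6 KB cells. Once tumors were established, mice got a single tail-vein injection of 8 mg/kg DOX equivalent; saline served as control. Tumors were measured every 4 days, with volume = length × width² × 0.52. Body weight was recorded every 4 days and survival was followed. n=6 per group; mean ± SD.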

KB cells [7] = experiment: Apoptosis assay; assay type: cell-based; settings: 3 μg/mL DOX
Outline: as §3

[8] = Pharmacokinetic analysis of plasma DOX after intravenous injection; assay type: in vivo; settings: Kunming mice, i.v. 5 mg/kg DOX, noncompartmental
[9] = 2 h drug incubation then 72 h culture, DOX concentration, mean ± SD

folate-polyethylene glycol-immunoglobulin G-doxorubicin [FA-PEG-IgG-DOX]
fluorescence intensity (microscopy) (HeLa cells [1]; 5 μg/mL DOX, 1 h, 37°C): apparently higher than IgG-DOX | uptake after 1 mM folate pretreatment (microscopy) (HeLa cells [1]; 1 mM folate pretreatment): could be blocked | IC50 as fraction of that of IgG-DOX (HeLa cells [2]): about 1/8 | antitumor activity, times higher than IgG-DOX (HeLa cells [2]): at least 8 times | IC50 (HeLa cells [2]; [9]): 3.22 ± 0.9 µg/mL | proapoptotic effect after pretreatment with 1 mM folate (HeLa cells [3]): significantly diminished | IC50 as fraction of that of IgG-DOX (KB cells [4]): about 1/12 | antitumor activity, times higher than IgG-DOX (KB cells [4]): at least 8 times | IC50 (KB cells [4]; [9]): 1.78 ± 0.4 µg/mL | DOX concentration in the heart [5]: at the same level with that following free DOX injection | fluorescence intensity (microscopy) (KB cells [6]; 5 μg/mL DOX, 1 h, 37°C): apparently higher than IgG-DOX | uptake after 1 mM folate pretreatment (microscopy) (KB cells [6]; 1 mM folate pretreatment): could be blocked | body weight change (Subcutaneous KB tumors): minor body weight reduction | survival of treated mice (Subcutaneous KB tumors): prolonged the survival of treated mice compared with DOX | tumor growth from day 12 to day 25 (Subcutaneous KB tumors): maintained a very low growth rate | average tumor size at day 25 after injection (Subcutaneous KB tumors; day 25): 553 mm^3 | proapoptotic effect after pretreatment with 1 mM folate (KB cells [7]): significantly diminished | AUC(0–∞) [8]: 992.943 μg/mL⋅h | CLz [8]: 0.19 mL/day/kg | Cmax [8]: 225.275 µg/L | Vz [8]: 0.070 L/kg
